High-throughput results (PubChem)
The full list was thinned out, with hits kept by preference.
Fibroblast inh = blocks proliferation of human lung fibroblasts; LL 47 human lung fibroblast viability, ATP luminescence; active compounds read low; viability, % at 10 µM; 85,000 tested, 1.1% active; AID 719;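 active = viability at or below 50% in the single dose screen; inactive = viability above 50%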;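 note: compound exposure lasted 72 h before the ATP readout; 100% = median luminescence of untreated cell-only wells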
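Test system: LL 47 human lung fibroblasts; Quantity: 1,150 cells/well; Buffer or medium: IMEM plus 15% FBS; Dosing: tenfold compound dosing solution, DMSO at 0.1%; Timing: overnight cell rest, 72 h compound treatment at 37 °C; Detection: ATP-based CellTiter-Glo luminescent readout; Read-out basis: viability percentage against median untreated-cell control; Controls: cell-only wells, no compound.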
HUVEC inhibit = human endothelial cell proliferation inhibition | HUVEC proliferation, CellTiter-Glo luminescence, 72 h; active compounds read low | viability, % at 10 µM (by protocol) | 86,000 tested, 1.1% active;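 active = viability at or below 30%; inactive = viability above 30%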;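 note: 100% = median luminescence of DMSO-only cell control wells on each plate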
H69AR growth 86K = blocks growth of human H69AR lung tumor cells; viability, % at 10 µM; AID 598; 85,000 tested, 6% active; H69AR lung tumor viability, ATP luminescence, 72 h; active compounds read low;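 active = viability at or below 40%; inactive = viability above 40%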;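 note: multidrug resistant small cell line overexpressing MRP-1 efflux transporter; 100% = mean luminescence of untreated control wells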
PTK2B oligo ant = Pyk2 (human) oligomerization antagonism; 99,000 tested, 0.83% active; AID 1347419; z-score (the deposit names both 25 µM and 10 µM); Q14289; Q293 cells, Pyk2 FERM NanoBiT luminescence; active compounds read low;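 active = Z-score of -3 or lower, scaled per plate to the spread of control and sample wells; inactive = z-score above -3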;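 note: negative z-score means lost luminescence so less FERM oligomerization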
HCT116 PTEN-null = growth suppressors of cells with PTEN tumor suppressor deletion. HCT116 PTEN-null viability, CellTiter-Glo, 60 h; active compounds read low. viability, % at 10 µM. 140,000 tested, 1.2% active;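 active = viability at or below a set limit, 4 SD under the median of all tested compounds, cut at about 3.7% in these data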;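 note: PTEN knockout HCT116 line with beta catenin targeted HCT116 as companion control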
HCT116 bCat-KO = beta-catenin-lacking colon tumor cell growth suppression | HCT116 beta-catenin knockout viability, CellTiter-Glo, 60 h; active compounds read low | viability, % at 10 µM | 140,000 tested, 1.5% active | AID 818;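 active = viability at or under a set limit, the compound median less 4 SD, cut at about 6% in these data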;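 note: 0% = Hyamine 1622 control at 20 µM and 100% = untreated cell control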
Numbers without * were called inactive.

What do the screens show for `O=C(Nc1ccc(O)cc1)c1cc2n(n1)C(C(F)(F)F)CC(c1ccco1)N2` (stereo unspecified)?
Fibroblast inh: 90; HUVEC inhibit: 71; PTK2B oligo ant: -0.47; HCT116 PTEN-null: 21; HCT116 bCat-KO: 20

What do the screens show for `COc1ccc2nc(NCc3ccccc3)[nH]c2c1`?
Fibroblast inh: 67; HUVEC inhibit: 54; H69AR growth 86K: 20*; PTK2B oligo ant: 0.85; HCT116 PTEN-null: 31; HCT116 bCat-KO: 21

Results for CCOC(=O)CSC1=C(C#N)C(c2ccc(C)o2)CC(=O)N1 (stereo unspecified) ?
Fibroblast inh: 49*; HUVEC inhibit: 33; H69AR growth 86K: 94; HCT116 PTEN-null: 16; HCT116 bCat-KO: 12

Results for COc1cccc(NC(=O)NC2(C(F)(F)F)Oc3ccccc3O2)c1 ?
Fibroblast inh: 89; HUVEC inhibit: 98; H69AR growth 86K: 23*; PTK2B oligo ant: -0.64; HCT116 PTEN-null: 59; HCT116 bCat-KO: 52

Results for COc1ccc(/C(O)=C2\C(=O)C(=O)N(c3cc(C)on3)C2c2cccc(OC)c2OC)cc1C (stereo unspecified) ?
Fibroblast inh: 96; HUVEC inhibit: 88; H69AR growth 86K: 74; PTK2B oligo ant: -1.3; HCT116 PTEN-null: 101; HCT116 bCat-KO: 99

What do the screens show for `Cc1ccc(C(=O)CC2(O)C(=O)N(Cc3ccccc3)c3ccccc32)o1` (stereo unspecified)?
Fibroblast inh: 89; HUVEC inhibit: 75; H69AR growth 86K: 40; PTK2B oligo ant: 0.67; HCT116 PTEN-null: 13; HCT116 bCat-KO: 20

What do the screens show for `CC(=O)[C@H]1[C@@H]2C(=O)N(c3cccc(Cl)c3)C(=O)[C@@H]2[C@H]2c3ccccc3C=CN21`?
Fibroblast inh: 102; HUVEC inhibit: 103; H69AR growth 86K: 87; PTK2B oligo ant: -0.56; HCT116 PTEN-null: 91; HCT116 bCat-KO: 90

How did COc1ccc2[nH]c(=O)c(CN(Cc3cccs3)Cc3nnnn3Cc3ccccc3)cc2c1 do in these assays?
Fibroblast inh: 97; HUVEC inhibit: 83; H69AR growth 86K: 33*; PTK2B oligo ant: 0.3; HCT116 PTEN-null: 61; HCT116 bCat-KO: 85

Results for CC(C)n1nnnc1-c1cc(Cl)cc(Cl)c1 ?
PTK2B oligo ant: 0.21; HCT116 PTEN-null: 92; HCT116 bCat-KO: 96

What do the screens show for `COc1cccc(C(=O)Nc2ccc(-c3nc4ccccc4o3)c(O)c2)c1`?
Fibroblast inh: 79; HUVEC inhibit: 74; H69AR growth 86K: 9.5*; PTK2B oligo ant: -0.46; HCT116 PTEN-null: 30; HCT116 bCat-KO: 55

What do the screens show for `Cn1c(=O)[nH]c(=O)c2c1nc1n2CCCN1CCc1ccccc1`?
Fibroblast inh: 95; HUVEC inhibit: 92; H69AR growth 86K: 86; PTK2B oligo ant: 0.71; HCT116 PTEN-null: 98; HCT116 bCat-KO: 88

How did Cc1nn(Cc2ccc(Cl)cc2Cl)c(C)c1NC(=O)c1nn(C)cc1Cl do in these assays?
Fibroblast inh: 108; HUVEC inhibit: 89; H69AR growth 86K: 86; PTK2B oligo ant: -0.87; HCT116 PTEN-null: 78; HCT116 bCat-KO: 64

How did COCCn1cnnc1SCC(=O)c1ccc(S(=O)(=O)N2CCCC2)cc1 do in these assays?
Fibroblast inh: 104; HUVEC inhibit: 102; H69AR growth 86K: 100; PTK2B oligo ant: -0.88; HCT116 PTEN-null: 94; HCT116 bCat-KO: 93

Results for Cc1ccc2c(c1)c(CC(=O)Nc1ccc(F)cc1)c(C(=O)O)n2C ?
Fibroblast inh: 92; HUVEC inhibit: 83; H69AR growth 86K: 100; PTK2B oligo ant: -0.78; HCT116 PTEN-null: 101; HCT116 bCat-KO: 101

Results for N#C/C(=C\c1ccc([N+](=O)[O-])o1)c1nc2ccccc2[nH]1 ?
HCT116 PTEN-null: 0.6*; HCT116 bCat-KO: 0.7*

Results for COc1ccccc1C(=O)N/C(N)=N/c1nc2ccccc2o1 ?
Fibroblast inh: 102; HUVEC inhibit: 59; H69AR growth 86K: 15*; PTK2B oligo ant: -0.65; HCT116 PTEN-null: 80; HCT116 bCat-KO: 92

What do the screens show for `Cn1cc([N+](=O)[O-])c(C(=O)Nc2cc(Oc3ccccc3)cc([N+](=O)[O-])c2)n1`?
HCT116 PTEN-null: 1.7*; HCT116 bCat-KO: 1.6*

What do the screens show for `Cc1nc(NC(=O)c2ccccc2)sc1-c1csc(N)n1`?
Fibroblast inh: 84; HUVEC inhibit: 55; H69AR growth 86K: 30*; PTK2B oligo ant: -0.07; HCT116 PTEN-null: 44; HCT116 bCat-KO: 34

How did CCOC(=O)c1sc(Nc2nc3c(OC)cccc3s2)nc1C do in these assays?
PTK2B oligo ant: -1.5; HCT116 PTEN-null: 27; HCT116 bCat-KO: 29

Results for CC1(C)CC(=O)C(Sc2ccccc2[N+](=O)[O-])=C(O)C1 ?
PTK2B oligo ant: -0.21; HCT116 PTEN-null: 98; HCT116 bCat-KO: 100

What do the screens show for `Cc1ccc(Oc2ccc(S(=O)(=O)N3CCOCC3)cc2C(N)=O)c(-n2nc3ccccc3n2)c1`?
Fibroblast inh: 53; HUVEC inhibit: 42; H69AR growth 86K: 31*; PTK2B oligo ant: -0.97; HCT116 PTEN-null: 10; HCT116 bCat-KO: 15

What do the screens show for `Nn1c(SCC(=O)N2CCOCC2)nnc1-c1ccccc1Cl`?
Fibroblast inh: 98; HUVEC inhibit: 95; H69AR growth 86K: 90; PTK2B oligo ant: -0.34; HCT116 PTEN-null: 104; HCT116 bCat-KO: 105

Results for Cc1ccc(S(=O)(=O)N2CCN(C(=O)c3cc(=O)[nH]c4ccccc34)CC2)c(C)c1 ?
Fibroblast inh: 102; HUVEC inhibit: 92; H69AR growth 86K: 39*; PTK2B oligo ant: -0.76; HCT116 PTEN-null: 79; HCT116 bCat-KO: 82

What do the screens show for `COc1ccc(/C=N/n2c(SC)nnc2-c2ccccc2)cc1C`?
Fibroblast inh: 88; HUVEC inhibit: 87; H69AR growth 86K: 26*; PTK2B oligo ant: 0.13; HCT116 PTEN-null: 68; HCT116 bCat-KO: 80

How did Cc1ccnc(NC(=O)c2ccccc2NC(=O)C(C)(C)C)c1 do in these assays?
HUVEC inhibit: 62; H69AR growth 86K: 20*; PTK2B oligo ant: 0.07; HCT116 PTEN-null: 32; HCT116 bCat-KO: 40

What do the screens show for `COc1ccc(CC(=O)O/N=C(\N)Cc2cccc3ccccc23)cc1OC`?
PTK2B oligo ant: -1.1; HCT116 PTEN-null: 77; HCT116 bCat-KO: 78

How did COc1cc(-c2nc(-c3ccccc3)c(-c3cccs3)[nH]2)cc(OC)c1O do in these assays?
Fibroblast inh: 105; HUVEC inhibit: 70; H69AR growth 86K: 59; PTK2B oligo ant: -0.04; HCT116 PTEN-null: 82; HCT116 bCat-KO: 82

How did Cc1nc2oc(C(=O)c3ccc(Br)cc3)c(N)c2c2c1COC(C)(C)C2 do in these assays?
Fibroblast inh: 92; HUVEC inhibit: 60; H69AR growth 86K: 54; PTK2B oligo ant: 0.47; HCT116 PTEN-null: 70; HCT116 bCat-KO: 63

How did COc1ccc(C(=O)O/N=C/c2c(C(F)(F)F)nn(C)c2SCc2ccccc2Cl)cc1 do in these assays?
PTK2B oligo ant: -0.95; HCT116 PTEN-null: 13; HCT116 bCat-KO: 4.2*

What do the screens show for `COc1ccc2cc(CN(CCc3ccccc3)Cc3nnnn3CC3CCCO3)c(=O)[nH]c2c1` (stereo unspecified)?
Fibroblast inh: 97; HUVEC inhibit: 96; H69AR growth 86K: 61; PTK2B oligo ant: -0.48; HCT116 PTEN-null: 78; HCT116 bCat-KO: 80
